The record followed here is PMC11756393 (Scientific Reports, 2025).

For data set [1], the system named is macrophages (human monocytes THP-1 differentiated). The data set can be described thus: MTT cytotoxicity assay on macrophages. It counts as cell-based. The conditions noted are these: SI as a marker of toxicity. An outline of the steps: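 THP-1 monocytes were differentiated to macrophages and grown at 37 °C, 5% CO2 in RPMI 1640 with 10% FBS. Test compound added in triplicate; untreated wells and medium with 1% DMSO served as controls. After 72 h, MTT was added for 4 h, formazan dissolved in DMSO and absorbance read at 490 nm. CC50 by probit analysis, mean ± SD; SI = CC50/amastigote IC50.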

The next data set deals with L. tropica promastigotes. Briefly: MTT assay on promastigotes. It counts as cell-based, Leishmania tropica. Particulars: for Combined effect with meglumine antimonate on promastigotes (in words): combination with MA, compared with MA monotherapy; for Inhibitory activity on promastigotes (in words): compound alone, compared with meglumine antimonate. A digest of the protocol:
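L. tropica promastigotes grown at 24 °C in RPMI 1640 with 10% FBS, seeded at 5 × 10^5 cells/ml and left overnight. Test compound then added in triplicate for 72 h. MTT for 4 h, formazan dissolved in DMSO, absorbance read at 490 nm. IC50 from nonlinear regression against untreated control. Meglumine antimonate combinations scored by combination index and isobologram additivity line.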

`COc1ccc(C2Oc3ccccc3C=C2[N+](=O)[O-])cc1` (stereo not drawn) [Compound 4d, 2-(4-methoxyphenyl)-3-nitro-2H-chromene]: the “Safety for mammalian macrophages judged by SI (in words)” value (from here on “Safety for mammalian macrophages judged”) in data set [1] is reported as “highly safe”.

Take `O=[N+]([O-])C1=Cc2ccccc2OC1c1cccc(OCc2ccc(Cl)cc2)c1` (stereo not drawn) [Compound 4n, 2-(3-((4-chlorobenzyl)oxy)phenyl)-3-nitro-2H-chromene]: the “Safety for mammalian macrophages judged” value in data set [1] is given as “highly safe”. Further, in the data set on L. tropica promastigotes, the “Combined effect with meglumine antimonate on promastigotes (in words)” value (from here on “Combined effect”) was “most pronounced synergistic effects” and the “Inhibitory activity on promastigotes (in words)” value (“Inhibitory activity” below) is reported as “comparable to meglumine antimonate”.

With `Cc1ccc(COc2cccc(C3Oc4ccccc4C=C3[N+](=O)[O-])c2)cc1` (stereo not drawn) [Compound 4k, 2-(3-((4-methylbenzyl)oxy)phenyl)-3-nitro-2H-chromene], in the data set with L. tropica promastigotes, the “Combined effect” value is listed as “most pronounced synergistic effects” and the “Inhibitory activity” value is on record as “comparable to meglumine antimonate”.

For `O=[N+]([O-])C1=Cc2ccccc2OC1c1cccc(OCc2ccc([N+](=O)[O-])cc2)c1` (stereo not drawn) [Compound 4o, 3-nitro-2-(3-((4-nitrobenzyl)oxy)phenyl)-2H-chromene], the “Safety for mammalian macrophages judged” value in data set [1] is reported as “highly safe”. In addition, in the data set on L. tropica promastigotes, the “Combined effect” value was “most pronounced synergistic effects” and the “Inhibitory activity” value is listed as “comparable to meglumine antimonate”.
